Screens from PubChem.
Sampled rows, rich in hits. Any-hit rate of the full collection: about 3.8%.
CHO parental Ca: ATP-evoked calcium signal inhibitors, parental CHO, primary screen, counter-screen for OX1R antagonist project, cell-based, fluorescence, Fluo-8 calcium dye; parental CHO-K1, ATP-induced calcium, Fluo-8 fluorescence; AID 463079, 2010; inhibition, % at 5.6 µM; actives 0.63% (n = 330,000);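 active means inhibition above that plate's mean sample inhibition plus 3 SD, cut at about 26% in these data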;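 further: 0% = ATP-challenged DMSO wells and 100% = DMSO wells without ATP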
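test system = CHO parental line | reagent = ATP stimulus | measured by = intracellular calcium via Fluo-8 no-wash fluorescent dye | control set = ATP and no-ATP DMSO wells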
OX1R antag-1: OX1R (HCRTR1) antagonists, primary screen, fluorescence, CHO/OX1R cells, Fluo-8 calcium, orexin A; Orexin/Hypocretin receptor type 1 (Homo sapiens), O43613; Fluo-8 calcium fluorescence; inhibition, % at 5 µM; actives 0.43% (n = 330,000);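 active means inhibition above its plate's threshold, mean inhibition of all tested compounds on the plate plus 3 SD, cut at about 37% in these data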;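 further: 0% = orexin A challenge wells and 100% = SB-334867-A antagonist wells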
OX1R antag-2: antagonists of human orexin 1 receptor (OX1R). Orexin/Hypocretin receptor type 1 (Homo sapiens), O43613. OX1R-expressing cells, FRET antagonist read-out. inhibition, % at 6.6 µM. actives 1.8% (n = 330,000); in the data active means inhibition mostly above about 38%, no sharp cut-off; inactive means mostly below about 40%;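 further: 0% = agonist challenge alone and 100% = reference antagonist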
MPTP block: mitochondrial permeability transition pore inhibitors, primary screen, biochemical, isolated mouse mitochondria, absorbance | actives 1.4% (n = 360,000) | Ca2+ swelling absorbance, 30 min | inhibition, % at 10 µM;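 active means inhibition of 50% or more, scaled per plate between neutral and stimulator controls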;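 further: 0% = DMSO wells given calcium and 100% = 1 mM EGTA wells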
GPR7 antagonist: GPR7 receptor antagonists, primary screen, cell-based, fluorescence, single concentration; GPR7-expressing cells, fluorescence antagonist assay; inhibition, % at 4.4 µM; actives 1.1% (n = 290,000); in the data active means inhibition above about 16%, passing the limit was not always enough;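 further: cells stimulated with the agonist NPW; 0% = agonist with vehicle and 100% = vehicle without agonist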
Target sequence (P48145 whole entry, looked up): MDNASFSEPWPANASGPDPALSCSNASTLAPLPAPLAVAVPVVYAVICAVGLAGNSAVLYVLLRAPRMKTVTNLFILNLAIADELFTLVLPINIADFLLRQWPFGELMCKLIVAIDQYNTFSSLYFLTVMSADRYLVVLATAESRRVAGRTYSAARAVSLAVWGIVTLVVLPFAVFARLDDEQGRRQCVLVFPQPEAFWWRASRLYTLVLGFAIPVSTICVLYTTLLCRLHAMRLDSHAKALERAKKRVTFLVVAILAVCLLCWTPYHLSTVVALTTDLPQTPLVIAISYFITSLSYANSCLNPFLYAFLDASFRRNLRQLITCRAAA
Rh123 counter: fluorescence retest of MPTP screen hits in isolated mitochondria, single concentration. shares compounds with MPTP block. membrane potential, Rhodamine 123 fluorescence. inhibition, % at 10 µM. actives 78% (n = 5,000). AID 624504, 2012; in the data active means inhibition above about 22%;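 further: 0% = DMSO vehicle and 100% = positive control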
MPTP swell DR: mitochondrial permeability transition pore inhibitors, dose response, biochemical, absorbance, uHTS hits; shares compounds with MPTP block; isolated mitochondria swelling; IC50, µM; actives 58% (n = 780); AID 651561, 2012; in the data active means IC50 below about 20 µM
MPTP cs DR: fluorescent counter-screen in isolated mitochondria, dose response, counter-screen for MPTP inhibitor project, biochemical, fluorescence, uHTS hits; isolated mitochondria counterscreen, fluorescence read-out; shares compounds with MPTP block; actives 49% (n = 780); IC50, µM; in the data active means IC50 below about 80 µM
Starred values were filed as active, the others as inactive; · = no result given; ! = not active in a repeat.

SMILES	CHO parental Ca	OX1R antag-1	OX1R antag-2	MPTP block	GPR7 antagonist	Rh123 counter	others
N#CCOc1ccccc1CNC[C@H]1O[C@@H](n2cnc3c(=O)[nH]c(N)nc32)[C@H](O)[C@@H]1O	·	·	·	-1	·	·
O=C(Cc1ccccc1)NC(NC(=S)Nc1cc(Cl)ccc1Cl)C(Cl)(Cl)Cl (configuration not stated)	-19	-16	11	98*	0	70*
CN(C)CC/C=C1/c2ccccc2Sc2ccc(Cl)cc21	-15	-35	7	95*!	1	-8
C#CCOCCOCCOCCNc1nc(N2CCN(C(=O)[C@H](CCCCN)n3cc([C@@H](N)C(C)CC)nn3)CC2)nc(N2CCN(C(=O)[C@H](CCCCN)n3cc([C@@H](N)CO)nn3)CC2)n1 (some centres not stated)	-12	-3	7	·	5	·
Cc1ccccc1CN1CCCC(C(=O)Nc2ccccc2Oc2cccnc2)C1 (configuration not stated)	-24	-27	11	0	-6	·
COC(=O)NC(NC(=S)Nc1ccc([N+](=O)[O-])cc1)C(Cl)(Cl)Cl (configuration not stated)	16	-2	16	93*	1	80*
COc1ccccc1NS(=O)(=O)c1ccc(NN=C2CCCC2)c([N+](=O)[O-])c1	-3	5	32	60*	-1	47*
CCc1ccccc1NC(=O)CSc1ncn[nH]1	-5	1	1	0	-3	·
COc1cccc(-c2nn(-c3ccc(C)cc3)cc2C(=O)N2CCN(C3CCS(=O)(=O)C3)CC2)c1 (configuration not stated)	-19	-21	9	1	·	·
COc1ccc(-c2csc(/C(C#N)=C\c3ccc(O)c([N+](=O)[O-])c3)n2)cc1OC	-5	-15	17	99*	-7	50*
CC(=O)N1CC(=O)N=C1SCC(=O)Nc1nc(C)c(-c2ccccc2)s1	-19	-2	24	0	-2	·
COc1ccc(CNC(=S)Nc2cccc(Cl)c2)cc1	-5	-19	13	75*	·	100*
CN(C)CCCNc1ncnc2scc(-c3ccccc3)c12	8	-15	11	10	22	·
O=C(Nc1ccc(C(=O)OC[C@@H]2CCCN3CCCC[C@H]23)cc1)c1cccc(Br)c1	-3	-1	-2	70*	2	-7	MPTP swell DR=14*;MPTP cs DR=47*
Cc1cc(/C=C(/C#N)c2nc3ccccc3[nH]2)c(C)n1-c1cc(C(=O)O)cc(C(=O)O)c1	·	·	·	-2	-2	·
CN1CCN(S(=O)(=O)c2ccc3c(c2)OCCO3)CC1	8	2	-3	-6	0	·
COc1cccc(NC(=O)Cc2nc(-c3ccccc3)sc2-c2ccc(C)cc2)c1	-16	-20	21	30	2	·
O=C(Nc1ccc(OCC(F)(F)C(F)F)c(C(F)(F)F)c1)c1ccccc1O	72*	66*	85*	106*	18	77*
COc1ccc(C2CC(=O)c3cnc(N4CCc5ccccc54)nc3C2)cc1OC (configuration not stated)	-12	4	9	·	-14	·
COC(=O)c1ccc(NC(=S)NCCc2ccccc2C)cc1	3	11	26	100*	-3	83*
Fc1ccc(Nc2ccc(-c3ccc(F)cc3)nn2)cc1	-3	4	14	1	8	·
Clc1ccc(-c2nc3ccccc3nc2-c2ccccc2)cc1	-40	-43	7	55*	-10	-6	MPTP swell DR=19*;MPTP cs DR=>80
O=C(CSc1nc2ccccc2c(=O)[nH]1)Nc1ccc([N+](=O)[O-])cc1	-12	-10	14	36	·	·
Cc1ccc(NS(=O)(=O)c2cc([N+](=O)[O-])ccc2NNC(=S)Nc2cc(C)ccc2C)c(C)c1	-25	-18	21	110*	0	67*
Cc1onc(-c2ccccc2)c1C(=O)Oc1ccccc1	-24	-26	5	1	-16	·
SMILES	CHO parental Ca	OX1R antag-1	OX1R antag-2	MPTP block	GPR7 antagonist	Rh123 counter	others
CCc1c(C)nc2ccc(Br)cc2c1Cl	-17	-11	16	97*	-9	93*
S=C(NCc1ccncc1)Nc1ccc(Cl)c(Cl)c1	2	10	7	88*	-9	92*
Cc1noc(C)c1S(=O)(=O)N(CC(=O)NC1CCC(C)CC1)c1ccc(C(C)C)cc1 (configuration not stated)	-24	-31	14	1	3	·
O=S(=O)(Nc1ccc(N2CCCCC2)cc1)c1ccccc1	12	-10	29	2	-3	·
CCOC(=O)C1CCCN(S(=O)(=O)c2ccc(C)cc2)C1 (configuration not stated)	10	-11	15	1	-7	·
Cc1cc(C(=O)NCC(=O)OCC(=O)N2CCCCCC2)ccc1[N+](=O)[O-]	-7	-5	11	2	-5	·
[N-]=[N+]=NC(c1ccccc1)C(NC(=O)c1cc(C(F)(F)F)cc(C(F)(F)F)c1)c1ccccc1 (configuration not stated)	·	·	·	68*	·	103*
Cc1ccc(S(=O)(=O)Nc2ccc(N=Nc3ccc(O)cc3)cc2)cc1	0	7	21	56*	0	43*
CCCCOc1ccc(-c2cn3ccccc3n2)cc1[N+](=O)[O-]	-20	-35	21	1	-6	·
COc1cc(/C=C2/C(=O)c3cccc([N+](=O)[O-])c3C2=O)c(Br)cc1O	-12	-2	24	134*	-6	53*
COc1ccc(NC(=S)NC(NC(=O)/C=C/c2ccccc2)C(Cl)(Cl)Cl)cc1 (configuration not stated)	-7	-29	25	96*	0	65*
CCOC(=O)c1csc(NC(=O)CC2CCCC2)n1	-3	-25	11	2	-10	·
COc1ccc([N+](=O)[O-])cc1N(CC(O)CN(C)C)S(=O)(=O)c1ccc(C)cc1 (configuration not stated)	-15	-9	8	0	-4	·
S=C(Nc1ccc(Nc2ccccc2)cc1)NC1CCCCCC1	-8	-14	15	63*	-31	66*
CCOC(=O)Nc1nc(C)c(C(=O)c2ccc(Cl)cc2)s1	-16	1	10	2	2	·
